# Assay results as given in ChEMBL document CHEMBL3992483, “Traceless Solid-Phase α-Hydroxytropolone Synthesis” (Medchemcomm, 2016).
# pEC50, pIC50: −log10 of the molar value. “And” between values parts separate entries of the source, which are not always exact repeats. Equal values may be shown once.
# What was measured:
# [1] = Inhibition of HIV1 RT-RNase H activity using 18-nucleotide 3'-fluorescein-labeled RNA/5'-dabsyl-labeled DNA hybrid after 10 mins by FRET assay; set-up: species or system Human immunodeficiency virus 1
# [2] = system: Human immunodeficiency virus 1; assay: Stabilization of HIV1 RT-RNase H by sypro-orange dye-based differential scanning fluorimetric analysis
# Outline: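 Thermal shift of HIV RT RNase H in 20 mM HEPES pH 7.5, 10 mM MgCl2, 100 mM NaCl with Sypro Orange at 1:2000. 1 µL of 1 mM compound in DMSO added to 49 µL of this buffer. Heated 30 to 80 °C in 0.2 °C steps, read at ex 483 / em 568 nm. ΔTm determined, duplicate runs.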
# [3] = system: Human immunodeficiency virus 1; assay: Antiviral activity against HIV1 RF infected in human CEM-SS cells assessed as cytoprotective effect by measuring cell viability at 0.78 to 50 uM by XTT assay relative to control; assay type: functional
# Outline: (§1)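 HIV-1 strain RF infection of CEM-SS cells. Samples dissolved at 10 mM in DMSO, tested at 2-fold dilutions from 50 µM down to 0.78 µM final, in duplicate. EC50 estimated by regression analysis.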
# CEM-SS = assay: (§2) Cytotoxicity against human CEM-SS cells assessed as reduction in cell viability by XTT assay; assay type: cell-based; conditions: cem-ss
# Outline: (§3)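 Uninfected CEM-SS cells in the same plate as the HIV-1 RF infection assay. Compounds tested at 2-fold dilutions from 50 µM to 0.78 µM final, in duplicate. CC50 estimated by regression analysis.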
# [4] = system: Human immunodeficiency virus 1; assay: Antiviral activity against HIV1 RF infected in human CEM-SS cells assessed as cytoprotective effect by measuring increase in cell viability by XTT assay; assay type: functional, cell-based; outline: as §1
# [5] = as §2; assay type: cell-based; conditions: CEM-SS cells; outline: as §3
SMILES,pIC50 [1],ΔTm [2],Activity [3] [%],CC50 (CEM-SS),pEC50 [4],"pEC50 ([4]; Human immunodeficiency virus 1, RF, CEM-SS)",CC50 [5] [nM]
Cc1cc(O)c(=O)c(O)cc1C(=O)c1ccccc1,6.49 and 6.66,2.5 °C and 2.9 °C,<35,2600 to 8800 nM and 7200 to 8800 nM,,,
COC(=O)c1cc(O)c(=O)c(O)cc1C,6.36 and 6.80,2.9 °C and 2.7 °C,,5400 to 11000 nM and 15000 nM,5.38 to 5.66 and 5.11 to 5.14,,
CCOC(=O)c1cc(O)c(=O)c(O)cc1C,6.27 and 6.60,2.9 °C and 2.4 °C,<50,8500 to 9700 nM and 22000 nM,,5.29 to 5.32,
Cc1cc(O)c(=O)c(O)cc1-c1ccc(C(F)(F)F)cc1,6.10 and 5.96,0.2 °C and 0.9 °C,<35,2200 to 6700 nM,,,2300 to 7100
Cc1cc(O)c(=O)c(O)cc1-c1cccc2ccccc12,6.25 and 6.59,1 °C and 1.5 °C,<35,3300 to 6700 nM,,,2100 to 5400
Cc1cc(O)c(=O)c(O)cc1C(=O)c1ccc(-c2ccccc2)cc1,6.00 and 6.23,1.7 °C and 1.9 °C,<35,100 to 830 nM,,,140 to 970
Cc1cc(O)c(=O)c(O)cc1C(=O)C1CCCCC1,6.28 and 6.68,2 °C and 2.4 °C,<35,2700 to 7000 nM,,,2300 to 3100
CC(=O)c1cc(O)c(=O)c(O)cc1C,6.24 and 6.54,2.3 °C and 2.9 °C,,7700 to 24000 nM and 20000 to 21000 nM,5.28 to 5.55 and 5.14 to 5.19,,
Cc1cc(O)c(=O)c(O)cc1-c1ccccc1,6.60 and 6.41,2.2 °C and 1.5 °C,<35,5600 to 7000 nM and 2500 to 3700 nM,,,
